How the values were obtained:
[1] = Ratio of IC50 of compound in presence of ethylketazocine (EK) on the electrically stimulated guinea pig ileal longitudinal muscle (GPI) to that of IC50 of control value; format: functional
How it was run: (§1)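 Guinea pig ileal longitudinal muscle (GPI) strip. Ligand at 5 nM was preincubated with the tissue for 30 min, then an ethylketazocine (κ-selective) concentration-response curve was run. The IC50 ratio is the EK IC50 with antagonist over the control EK IC50 in the same GPI preparation. Relative potency is expressed against the monovalent reference ligand. Mean ± SE, n = 3.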

[2] = organism: Cavia porcellus; test: Compound was tested for its antagonistic activity with morphine on the electrically stimulated guinea pig ileal longitudinal muscle (GPI).; format: functional, Muscle tissue
How it was run: (§2)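 Guinea pig ileal longitudinal muscle (GPI) strip. Each ligand at 5 nM was incubated with the tissue for 30 min before a morphine (μ-selective) concentration-response curve was run. The IC50 ratio is the morphine IC50 with antagonist divided by the control IC50 in the same preparation. Relative potency is the ratio relative to the monovalent reference ligand. Mean ± SE of three determinations.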

[3] = Ratio of IC50 of compound in presence of morphine on the electrically stimulated guinea pig ileal longitudinal muscle (GPI) to that of IC50 of control value; format: functional; how it was run: as §2
[4] = organism: Cavia porcellus; test: Compound was tested for its antagonistic activity with ethylketazocine (EK) activity on the electrically stimulated guinea pig ileal longitudinal muscle (GPI).; format: functional, Muscle tissue; how it was run: as §1

## O=C(/C=C/C(=O)NCC(=O)NC1CCC2(O)C3Cc4ccc(O)c5c4C2(CCN3CC2CC2)C1O5)NCC(=O)NC1CCC2(O)C3Cc4ccc(O)c5c4C2(CCN3CC2CC2)C1O5 (stereo not given)
[1]
  Ratio: 6.6
[2]
  Relative potency: 3.6
[3]
  Ratio: 8.2

## O=C(/C=C/C(=O)NCC(=O)NCC(=O)NC1CCC2(O)C3Cc4ccc(O)c5c4C2(CCN3CC2CC2)C1O5)NCC(=O)NCC(=O)NC1CCC2(O)C3Cc4ccc(O)c5c4C2(CCN3CC2CC2)C1O5 (stereo not given)
[1]
  Ratio: 19.6
[2]
  Relative potency: 43
[4]
  Relative potency: 13.1
[3]
  Ratio: 100

## O=C(/C=C/C(=O)NCC(=O)NCC(=O)NCC(=O)NCC(=O)NC1CCC2(O)C3Cc4ccc(O)c5c4C2(CCN3CC2CC2)C1O5)NCC(=O)NCC(=O)NCC(=O)NCC(=O)NC1CCC2(O)C3Cc4ccc(O)c5c4C2(CCN3CC2CC2)C1O5 (stereo not given)
[1]
  Ratio: 3.3
[2]
  Relative potency: 9.9
[4]
  Relative potency: 2.2
[3]
  Ratio: 22.7

## O=C(/C=C/C(=O)NC1CCC2(O)C3Cc4ccc(O)c5c4C2(CCN3CC2CC2)C1O5)NC1CCC2(O)C3Cc4ccc(O)c5c4C2(CCN3CC2CC2)C1O5 (stereo not given)
[1]
  Ratio: 3.4
[2]
  Relative potency: 2.1
[4]
  Relative potency: 2.3
[3]
  Ratio: 4.8
